Converted amounts (≈) assume the structure as drawn. The source made the active and inactive calls. The calls are words filed in the database; no cut-off is given here.
Columns and labels:
[1] = Cytotoxicity against human PMA-differentiated THP-1 macrophages assessed as inhibition of cell growth by MTT assay; assay type: toxicity, cell-based, Macrophage
How it was run: (§1)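 About 2 × 10^5 THP-1 monocytes were differentiated with 20 ng/mL PMA for 48 h at 37 °C, and non-adherent cells were washed off with serum-free medium. Adherent macrophages were exposed to 10, 20, 50 and 100 µM compound for 48 h at 37 °C in 5% CO2. Viability was read by MTT.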

[2] = Selectivity index, ratio of IC50 for cytotoxicity against PMA-differentiated THP-1 macrophages to IC50 for antileishmanial activity against log phase of wild type Leishmania donovani MHOM/80/IN/Dd8 promastigotes; assay type: toxicity; conditions: human; read-out: Ratio IC50
Leishmania donovani [3] = test: Antileishmanial activity against log phase of wild type Leishmania donovani MHOM/80/IN/Dd8 promastigotes assessed as inhibition of cell growth incubated for 48 hrs by MTT assay; assay type: functional, organism-based; conditions: MHOM/80/IN/Dd8, 48 h
How it was run: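 L. donovani Dd8 promastigotes grown at 24 °C, pH 7.2, in HEPES-modified RPMI-1640 with 10% heat-inactivated FBS and antibiotics. 2 × 10^5 log-phase cells were exposed to 10–100 µM compound (10 mM DMSO stocks diluted in medium) for 48 h at 24 °C. MTT (400 µg/mL final) was added for 4 h at 37 °C, formazan dissolved in DMSO, and A540 read. IC50 was taken against untreated cells; mean ± SD of three independent experiments.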

Leishmania donovani [4] = test: Antileishmanial activity against amastigote stage of Leishmania donovani MHOM/SD/62/IS-CL2D assessed as inhibition of parasite growth incubated for 3 days by CellTiter 96 Aqueous Non-Radioactive Cell Proliferation Assay; assay type: functional, organism-based; conditions: 72 h
Leishmania donovani [5] = test: Induction of ROS generation in wild type Leishmania donovani MHOM/80/IN/Dd8 promastigotes at 5 uM incubated for 24 hrs by MitoSOX red dye based fluorescence spectrophotometric analysis relative to control; assay type: functional
How it was run: (§2)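 Promastigotes at about 1 × 10^6/mL were treated at ~5 or ~10 µM for 3, 6, 24 and 48 h, with 0.2% DMSO as vehicle and antimycin A (10 µM) as positive control. Cells were washed twice in HBSS and stained with 5 µM MitoSOX red for 20 min at 25 °C. Fluorescence was read at 510/580 nm ex/em.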

Leishmania donovani [6] = test: Induction of ROS generation in wild type Leishmania donovani MHOM/80/IN/Dd8 promastigotes at 10 uM incubated for 24 hrs by MitoSOX red dye based fluorescence spectrophotometric analysis; assay type: functional; how it was run: as §2
Leishmania donovani [7] = test: Induction of ROS generation in wild type Leishmania donovani MHOM/80/IN/Dd8 promastigotes at 5 to 10 uM incubated for 48 hrs by MitoSOX red dye based fluorescence spectrophotometric analysis; assay type: functional, organism-based; conditions: dose 5-10 µM; how it was run: as §2
Macrophage = test: Cytotoxicity against human PMA-differentiated THP-1 macrophages assessed as inhibition of cell growth measured upto 100 uM by MTT assay; assay type: toxicity, cell-based; how it was run: as §1
Leishmania mexicana = test: Antileishmanial activity against Leishmania mexicana assessed as inhibition of parasite growth; assay type: functional, organism-based
Leishmania amazonensis = test: Antileishmanial activity against Leishmania amazonensis assessed as inhibition of parasite growth; assay type: functional, organism-based
Leishmania braziliensis = test: Antileishmanial activity against Leishmania braziliensis assessed as inhibition of parasite growth; assay type: functional, organism-based
Leishmania donovani [8] = test: Antileishmanial activity against Leishmania donovani assessed as inhibition of parasite growth incubated for 2 hrs by y [3H]thymidine incorporation assay; assay type: functional, organism-based
Leishmania donovani [9] = test: Induction of ROS generation in wild type Leishmania donovani MHOM/80/IN/Dd8 promastigotes incubated for 24 hrs by MitoSOX red dye based fluorescence spectrophotometric analysis; assay type: functional, organism-based
How it was run: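 Promastigotes were grown at 24 °C in HEPES-modified RPMI-1640 with 10% heat-inactivated FBS, pH 7.2. About 1 × 10^6 parasites/ml were exposed to ~5 µM or ~10 µM test compound. Controls were untreated cells, antimycin A (10 µM) and 0.2% DMSO vehicle. Cells were washed twice in HBSS and stained with 5 µM MitoSOX red for 20 min at 25 °C. Fluorescence was read at ex 510/em 580 nm.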

Structure (SMILES) | IC50 [1] [µM] | selectivity ratio [2] | IC50 (Leishmania donovani [3]) [µM] | further results
NCCNc1nc(-c2ccc(Cl)cc2)nc2ccccc12 | 15 | 2.3 | 6.5 | –
CN(C)CCCNc1nc(-c2ccccc2)nc2ccccc12 | > 100 | > 11.1 | 9 | –
O=C1c2cc(I)ccc2-n2c1nc1ncccc1c2=O | – | – | – | IC50 (Leishmania donovani [4]): 0.016 µg/mL (≈ 0.0427 µM)
COc1ccc(-c2nc(NCCN(C)C)c3ccccc3n2)cc1 | 57 | 11 | 5 | Activity (Leishmania donovani [5]): 50%; Activity (Leishmania donovani [6]): 82%; Activity (Leishmania donovani [7]): Active
CCCCCCCCCCCCCCCCOP(=O)([O-])OCC[N+](C)(C)C [MILTEFOSINE] | 36 | 3.42 | 10.5 | –
CN(C)CCCNc1nc(-c2ccc(F)cc2)nc2ccccc12 | 63 | 4.84 | 13 | –
COc1cc(-c2nc(NCCCN3CCOCC3)c3ccccc3n2)cc(OC)c1OC | – | – | – | Activity (Macrophage): Toxic
Oc1ccc(-c2nc(NCCCN3CCOCC3)c3ccccc3n2)cc1 | 71 | 1.42 | 50 | –
COc1cc(-c2nc(NCCCN(C)C)c3ccccc3n2)cc(OC)c1OC | 61 | 2.06 | 29.5 | –
NCCCCNc1nc(-c2ccc(F)cc2)nc2ccccc12 | 64 | 1.96 | 32.5 | –
NCCCCNc1nc(-c2ccc(Cl)cc2)nc2ccccc12 | 13 | 1.08 | 12 | –
COc1cccc(-c2nc(NCCCN(C)C)c3ccccc3n2)c1 | 37 | 6.72 | 5.5 | –
COc1cccc(-c2nc(O)c3ccccc3n2)c1 | – | – | – | EC50 (Leishmania mexicana): 5.29 µM; EC50 (Leishmania amazonensis): 9.14 µM; EC50 (Leishmania braziliensis): 4.89 µM
COc1cc(-c2nc(NCCN(C)C)c3ccccc3n2)cc(OC)c1OC | 50 | 7.69 | 6.5 | –
CN(C)CCCNc1nc(-c2ccc(O)cc2)nc2ccccc12 | 65 | 10 | 6.5 | –
COc1ccc(-c2nc(NCCCN(C)C)c3ccccc3n2)cc1 | 67.5 | 13.5 | 5 | Activity (Leishmania donovani [5]): 63%; Activity (Leishmania donovani [6]): 119%; Activity (Leishmania donovani [7]): Active
COc1ccc(-c2nc(NCCCN3CCN(C)CC3)c3ccccc3n2)cc1 | 53 | 7.28 | 6.3 | –
COc1ccc(-c2nc(NCCN(C)C)c3ccccc3n2)cc1O | 22.5 | 3.46 | 6.5 | –
CN1CCN(CCCNc2nc(-c3ccc(F)cc3)nc3ccccc23)CC1 | 40 | 5 | 8 | –
CN(C)CCCNc1nc(-c2ccc(Cl)cc2)nc2ccccc12 | 62 | 9.53 | 6.5 | –
COc1ccc(-c2nc(NCCCN3CCOCC3)c3ccccc3n2)cc1O | 33.5 | 1.76 | 19 | –
NCCNc1nc(-c2ccc(F)cc2)nc2ccccc12 | 64 | 2.56 | 25 | –
CN(C)CCNc1nc(-c2ccc(Cl)cc2)nc2ccccc12 | 60 | 8 | 7.5 | –
CN1CCN(CCCNc2nc(-c3ccc(Cl)cc3)nc3ccccc23)CC1 | – | – | 28.5 | –
COc1ccc(-c2nc(NCCCN3CCOCC3)c3ccccc3n2)cc1 | 56 | 2.24 | 25 | –
COc1cc(-c2nc(NCCCN3CCN(C)CC3)c3ccccc3n2)cc(OC)c1OC | 54 | 0.6 | 90 | –
C=CC(C)(C)c1cc(/C=C/C(=O)c2ccc(O)cc2)c(OC)cc1O [LICOAGROCHACONE A] | – | – | – | IC50 (Leishmania donovani [8]): 4 µg/mL (≈ 11.8 µM)
CN(C)CCNc1nc(-c2ccc(O)cc2)nc2ccccc12 | 51 | 9.27 | 5.5 | –
CCCCCC[C@H]1C(=O)O[C@H](C)[C@H](NC(=O)c2cccc(NC=O)c2O)C(=O)O[C@@H](C)[C@@H]1OC(=O)CC(C)C | – | – | – | Activity (Leishmania donovani [9]): Active
